Source: PubChem BioAssay (The Scripps Research Institute Molecular Screening Center)
GalR3 antagonist: GalR3 antagonists in HEK293 cells, primary screen, cell-based, fluorescence readout; inhibition, % at 3 µM; 360,000 compounds, 0.44% hits; HEK293 GalR3-CNG cAMP membrane potential fluorescence; galR3 body fused to GalR1 C-terminus; AID 651719, 2012; Galanin receptor type 3 (Homo sapiens), O60755;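 active means inhibition above the screen-wide average plus 3 SD, cut at about 13% in these data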;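 further: forskolin and galanin both at EC90 stimulate the cells; cAMP rise reported by CNG channel membrane potential dye signal; 0% = forskolin plus galanin with DMSO and 100% = forskolin alone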
Target sequence (O60755 1-299 limits assumed): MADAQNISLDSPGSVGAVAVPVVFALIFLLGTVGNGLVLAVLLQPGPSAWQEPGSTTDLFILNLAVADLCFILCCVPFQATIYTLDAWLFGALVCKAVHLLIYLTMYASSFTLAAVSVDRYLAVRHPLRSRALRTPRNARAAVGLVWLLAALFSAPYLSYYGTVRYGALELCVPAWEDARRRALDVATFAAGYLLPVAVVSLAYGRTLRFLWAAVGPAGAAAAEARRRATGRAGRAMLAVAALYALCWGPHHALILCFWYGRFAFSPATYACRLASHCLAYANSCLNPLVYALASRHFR
OX1R antag-1: OX1R (HCRTR1) antagonists, primary screen, fluorescence, CHO/OX1R cells, Fluo-8 calcium, orexin A; Orexin/Hypocretin receptor type 1 (Homo sapiens), O43613; Fluo-8 calcium fluorescence; inhibition, % at 5 µM; 330,000 compounds, 0.43% hits; AID 434989, 2010;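 active means inhibition above its plate's threshold, mean inhibition of all tested compounds on the plate plus 3 SD, cut at about 37% in these data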;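 further: 0% = orexin A challenge wells and 100% = SB-334867-A antagonist wells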
CHO parental Ca: ATP-evoked calcium signal inhibitors, parental CHO, primary screen, counter-screen for OX1R antagonist project, cell-based, fluorescence, Fluo-8 calcium dye | parental CHO-K1, ATP-induced calcium, Fluo-8 fluorescence | inhibition, % at 5.6 µM | 330,000 compounds, 0.63% hits;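 active means inhibition above that plate's mean sample inhibition plus 3 SD, cut at about 26% in these data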;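 further: 0% = ATP-challenged DMSO wells and 100% = DMSO wells without ATP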
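test system = CHO parental line | reagent = ATP stimulus | measured by = intracellular calcium via Fluo-8 no-wash fluorescent dye | control set = ATP and no-ATP DMSO wells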
GPR7 antagonist: GPR7 receptor antagonists, primary screen, cell-based, fluorescence, single concentration; Neuropeptides B/W receptor type 1 (Homo sapiens), P48145; GPR7-expressing cells, fluorescence antagonist assay; inhibition, % at 4.4 µM; 290,000 compounds, 1.1% hits; AID 1861, 2009; in the data active means inhibition above about 16%, passing the limit was not always enough;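 further: cells stimulated with the agonist NPW; 0% = agonist with vehicle and 100% = vehicle without agonist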
Target sequence (P48145 whole entry, looked up): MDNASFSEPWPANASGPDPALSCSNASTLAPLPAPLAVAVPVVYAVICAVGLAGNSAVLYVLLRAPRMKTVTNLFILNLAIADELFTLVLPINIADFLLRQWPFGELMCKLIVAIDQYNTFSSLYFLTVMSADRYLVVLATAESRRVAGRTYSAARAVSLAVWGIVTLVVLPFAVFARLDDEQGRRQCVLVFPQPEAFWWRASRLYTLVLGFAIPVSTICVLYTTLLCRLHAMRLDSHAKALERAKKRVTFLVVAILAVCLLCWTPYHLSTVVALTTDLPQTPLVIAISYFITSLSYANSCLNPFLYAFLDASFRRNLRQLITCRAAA
OX1R antag-2: antagonists of human orexin 1 receptor (OX1R) | Orexin/Hypocretin receptor type 1 (Homo sapiens), O43613 | OX1R-expressing cells, FRET antagonist read-out | inhibition, % at 6.6 µM | 330,000 compounds, 1.8% hits | AID 485270, 2010; in the data active means inhibition mostly above about 38%, no sharp cut-off; inactive means mostly below about 40%;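 further: 0% = agonist challenge alone and 100% = reference antagonist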
* hit, by the source's call; nt = no result shown. Sampled rows, rich in hits. Any-hit rate of the full collection: about 3.1%.

SMILES	GalR3 antagonist	OX1R antag-1	CHO parental Ca	GPR7 antagonist	OX1R antag-2
Cc1ccc(CN2C(=O)c3ccccc3C2c2nnnn2-c2ccc3c(c2)OCCO3)cc1 (stereo not drawn)	-7.5	nt	nt	nt	nt
O=c1[nH]nc(Cc2ccc(-c3cccc(Cl)c3)o2)c2ccccc12	-0.3	55.3*	38.2	-14.2	71.5*
Cc1ccccc1NC(=O)CCS(=O)(=O)c1cccc2nonc12	3.1	-14.0	-3.0	-5.2	55.0*
CCCN(CCC)C(=O)COc1cc(=O)n(CC)c2ccccc12	-1.0	-31.7	-9.2	-9.3	21.3
CC(C)(C)c1ccc(C(=O)c2cn[nH]c2-c2ccccc2O)cc1	-6.8	-1.3	2.9	3.0	12.7
O=c1c(-c2nnc(SCc3ccc(Cl)cc3)o2)cccn1Cc1ccccc1	-4.4	-7.0	2.0	-13.9	39.8*
CCC(C)NCC(=O)Nc1cc(S(=O)(=O)N(CC)c2ccccc2)ccc1Cl (stereo not drawn)	-4.6	-21.4	-28.0	-19.5	18.5
CC(C)Cn1c(N)c(C(=O)COC(=O)c2cnccn2)c(=O)n(C)c1=O	-2.5	14.7	3.5	nt	9.0
N=c1n(CCN2CCCCC2)c2ccccc2n1CC(O)c1ccc(Cl)c(Cl)c1 (stereo not drawn)	-3.7	-21.4	-24.1	36.2*	9.0
O=C(COC(=O)c1ccc([N+](=O)[O-])s1)c1ccc[nH]1	-6.5	15.8	-6.8	nt	60.7*
Nc1nc(N)c2ncc(C(=O)CCc3ccccc3)nc2n1	0.1	-23.2	-16.6	7.6	35.6
COc1ccccc1C1CC(c2ccc(C)cc2)Nc2ncnn21 (stereo not drawn)	-3.9	-5.7	-7.5	14.2*	22.2
O=C(NCc1ccco1)C(Cc1ccccc1)NS(=O)(=O)c1cccc2nsnc12 (stereo not drawn)	-0.3	-18.3	-21.2	-9.5	50.8*
O=C(CSc1nc2ccccc2c(=O)n1-c1ccccc1)N1CCc2ccccc2C1	-13.1	-9.3	-28.5	-5.5	54.7*
COc1ccc(NS(=O)(=O)c2cn(C)c(=O)n(C)c2=O)cc1	-5.8	-0.7	-7.3	-9.3	7.8
Cc1sc2ncnc(NCC(O)c3ccc([N+](=O)[O-])cc3)c2c1C (stereo not drawn)	-5.2	13.1	35.3*	18.6	27.9
COC(=O)c1c(NC(=O)c2nc3ccccc3s2)sc2c1CCN(C(C)=O)C2	nt	-15.6	-12.1	0.9	22.3
COC(=O)C1CCCN1S(=O)(=O)c1ccc([N+](=O)[O-])cc1 (stereo not drawn)	-3.5	-0.1	17.9	14.0	36.0*
Cc1ccc(C)c(N(C(=O)Cc2cccs2)C(C(=O)NC2CCCC2)c2ccc(C)o2)c1 (stereo not drawn)	-1.6	-15.9	-8.1	-6.9	10.5
O=C(NCC1CCCO1)c1ccc([N+](=O)[O-])s1 (stereo not drawn)	-8.0	-9.5	4.7	-13.8	70.0*
Cc1ccc(-n2ncc(Cl)c2C(=O)NCc2ccccc2)cc1	-7.3	-21.0	3.0	-15.7	5.0
O=C1NC(c2ccccc2)C(C(=O)c2cccs2)C(O)(C(F)(F)F)N1 (stereo not drawn)	-3.1	-2.0	-6.4	-11.7	13.7
CCCNC(=O)c1ccc2c(c1)S(=O)(=O)c1ccccc1C2=O	0.4	-25.4	-13.2	-9.8	74.1*
NC(=O)c1ccc(SCC(=O)OCC(=O)N2CCCC2=O)c([N+](=O)[O-])c1	-3.0	-7.7	-3.7	nt	66.6*
O=C1/C(=C/c2cccc([N+](=O)[O-])c2)Oc2cc(O)ccc21	-9.2	14.4	1.1	5.1	28.6*
SMILES	GalR3 antagonist	OX1R antag-1	CHO parental Ca	GPR7 antagonist	OX1R antag-2
CCN(C(=O)COc1cc(=O)n(CC)c2ccccc12)c1cc(Cl)ccc1OC	-5.8	-33.7	-11.4	20.4*	25.2
O=S(=O)(c1cccs1)N1CCN(CC(O)COc2cc(Cl)ccc2Cl)CC1 (stereo not drawn)	68.5*	74.2*	69.4*	-1.2	74.7*
Cc1ccc2c(c1)COc1c3ccc(C(=O)NCCO)cc3nn1-2	-4.6	-13.4	1.0	nt	61.0*
N=c1c(C(=O)NC2CCCC2)cc2c(=O)n3ccccc3nc2n1C1CCCC1	4.3	-6.9	-1.2	-6.2	32.4
Cn1ncc(N=Cc2c(O)ccc3ccccc23)c1C(=O)Nc1cccc(Cl)c1	3.5	-10.8	-7.9	-11.4	12.4
S=C(NCc1cccs1)Nc1cc(Cl)cc(Cl)c1	-4.5	13.8	39.0*	-3.9	25.0
O=C1OC2(c3ccccc31)c1cc(I)c(O)c(I)c1Oc1c2cc(I)c(O)c1I	nt	106.3*	94.1*	nt	91.4*
c1csc(COc2ccccc2CNC2CCCCC2)c1	-11.2	-16.1	-8.5	23.8*	7.0
Cc1ccc([C@H]2C[C@@H](O)[C@H](n3cc(-c4ccc(F)cc4)nn3)CN2Cc2cccs2)cc1	-3.6	nt	nt	nt	nt
COC(=O)CC1C(=O)NCCN1C(=O)c1ccc([N+](=O)[O-])cc1 (stereo not drawn)	-11.7	-4.5	-5.5	-17.5	19.3
CCOc1cc(N2CCOCC2)c(OCC)cc1NC(=O)c1cc(-c2ccco2)nc2ccccc12	-10.4	-0.7	7.7	-1.5	36.6*
CS(=O)(=O)c1cc([N+](=O)[O-])c(Sc2nc3ccccc3[nH]2)c([N+](=O)[O-])c1	-5.5	22.3	31.5*	-15.2	39.0*
c1nnc2c3c4c(sc3ncn12)CCCC4	nt	nt	nt	-5.6	nt
C[C@@H]1CN([C@H](C)CO)C(=O)CCCn2cc(nn2)CO[C@H]1CN(C)C(=O)Nc1ccc(C(C)(C)C)cc1	-6.1	nt	nt	nt	nt
Cc1cc(C)c2c(N)c(C(=O)N/N=C/c3cccnc3)sc2n1	3.4	-19.4	-7.9	1.0	47.1*
CCOC(=O)C1CCN(C2=NC(=O)/C(=C/c3ccc(Cl)cc3)S2)CC1	-6.0	-10.7	-11.8	7.0	0.8
O=C(Nc1ccccc1)NC1CCCCCCC1	-5.2	-32.2	-9.7	nt	18.2
COC(=O)C1=C(C)N(Cc2ccccc2)C(=S)NC1c1cccc(Br)c1 (stereo not drawn)	-6.0	nt	nt	nt	nt
O=c1[nH]c(=O)c2nnc(N/N=C\c3ccc(O)cc3)nc2[nH]1	-5.3	-14.2	-8.4	-0.8	62.1*
C#CCOc1ccccc1C(=O)NNc1ccc([N+](=O)[O-])cc1[N+](=O)[O-]	-7.4	nt	nt	nt	nt
Cc1sc2ncnc(NCC(c3ccccc3)N(C)C)c2c1C (stereo not drawn)	-7.2	-27.1	-12.3	0.7	10.2
COc1ccccc1CNS(=O)(=O)c1ccc2c(c1)CC(C)N2C(=O)C1CC1 (stereo not drawn)	-5.8	16.9	-3.1	18.2	33.3
CC(C)(C)OC(=O)C[C@@H]1C/C=C\C[C@H](CC(=O)N(CCO)Cc2ccccc2)C(=O)NC[C@@H](c2ccccc2)OC1=O	-0.8	17.7	-21.4	nt	53.9*
Cc1c(C(=O)Nc2c(F)cc(F)cc2Br)sc2ncn(CC(=O)N3CCCC3)c(=O)c12	-4.9	-2.4	-5.3	11.9	3.9
O=[N+]([O-])c1ccc(O)c2ncccc12	-1.2	3.1	6.1	-8.6	24.8
Cc1cc(C(=O)N/N=C\c2cc(C(C)(C)C)c(O)c(C(C)(C)C)c2)n[nH]1	-6.7	-18.7	-7.8	-27.5	11.3
O=S(=O)(c1ccc(F)cc1)N1CCCC1	-2.4	-13.1	3.8	-3.3	14.2
